Screening data as filed in PubChem.
DDE Tn6 FP inh: inhibitors of Tn6 peptide binding to human fibrin DD(E); P02675; Fibrin DD(E) TRITC-Tn6 fluorescence polarization displacement; inhibition, % at 8.3 µM; 0.21% of 370,000 active;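 active means inhibition above a per-campaign cutoff: mean of compounds within control limits plus 3 SD, cut at about 15% in these data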;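 further: 0% = median of all compound wells on the plate and 100% = blocking peptide control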
TCR CD3 inh: inhibitors of human TCR-CD3 interaction. TAMRA-labeled TCR probe fluorescence, biochemical. inhibition, % at 9.4 µM. 0.37% of 360,000 active. AID 651800;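 further: recombinant mutant TCR 2C K166C tagged with TAMRA read by polarization; 0% = receptor in buffer alone and 100% = receptor with positive control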
HTRA1 inh: inhibitors of human serine peptidase HTRA1; AID 504803; 0.5% of 340,000 active; recombinant HTRA1, FP-rhodamine activity-based probe, fluorescence polarization; Q92743; inhibition, % at 5.96 µM; in the data active means inhibition above about 36%;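 further: 0% = enzyme with DMSO and 100% = wells lacking enzyme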
Target sequence (Q92743 whole entry, looked up): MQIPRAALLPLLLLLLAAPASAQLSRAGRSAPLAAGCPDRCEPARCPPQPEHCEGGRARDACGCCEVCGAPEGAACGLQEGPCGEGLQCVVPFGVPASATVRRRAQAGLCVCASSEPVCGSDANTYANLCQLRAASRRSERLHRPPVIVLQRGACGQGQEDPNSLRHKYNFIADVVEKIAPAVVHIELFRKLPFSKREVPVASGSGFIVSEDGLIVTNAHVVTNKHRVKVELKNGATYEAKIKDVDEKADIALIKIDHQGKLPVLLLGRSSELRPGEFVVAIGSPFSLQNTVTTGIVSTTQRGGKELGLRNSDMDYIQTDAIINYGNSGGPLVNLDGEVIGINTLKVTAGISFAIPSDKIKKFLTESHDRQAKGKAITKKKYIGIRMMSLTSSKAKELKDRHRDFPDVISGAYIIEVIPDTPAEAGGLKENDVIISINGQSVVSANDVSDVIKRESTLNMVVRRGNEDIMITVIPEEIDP
mABHD4 FP: inhibitors of mouse ABHD4. Q8VD66. purified mABHD4, FP-Rh probe fluorescence polarization. inhibition, % at 8.92 µM. 0.54% of 370,000 active;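 active means inhibition exceeding the mean over every tested compound plus 3 SD, cut at about 30% in these data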;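 further: 0% = plate median of compound wells and 100% = S159A mutant with DMSO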
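Doses – 8.92 µM, single dose · Material – wild-type mouse ABHD4 protein · Replication – single well per compound (singlicate) · Measure – percent inhibition of probe binding, normalized to plate controls · Schedule – 45 min compound pre-incubation plus 60 min probe step, 25 °C · Detection – fluorescence polarization with parallel and perpendicular emission, 525/598 nm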
Tn7 DDE FP: inhibitors of Tn7 peptide binding to human fibrin DD(E) | P02675 | FP displacement of FITC-Tn7 peptide from fibrin DD(E); 0% = median of compound wells per plate | inhibition, % at 8.3 µM | 0.13% of 370,000 active;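 active means inhibition above the mean of compounds falling within the control limits plus 3 SD of them, cut at about 14% in these data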;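 further: 0% = plate median of compound wells and 100% = 10 µM Aha-Tn7 peptide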
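Test system: human clot-derived fibrin DD(E) complex / Quantity: 2 µM final DD(E) protein / Incubation: 10 min plus 3 h, room temperature / Measured by: fluorescence polarization / Benchmarks: high control of 10 µM Aha-Tn7 peptide / Replicates: singlicate testing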
BSA TAMRA ctr: interferes with TAMRA-BSA probe, flagging TCR-CD3 hits | inhibition, % at 9.4 µM | TAMRA-labeled BSA probe fluorescence counterscreen | 10% of 1,200 active | shares compounds with TCR CD3 inh; in the data active means inhibition above about 23%;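 further: 0% = buffer low control and 100% = reference high control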
TCR-CD3 inh conf: TCR-CD3 interaction inhibition, confirmation | shares compounds with TCR CD3 inh | inhibition, % at 9.4 µM | TAMRA-labeled TCR probe fluorescence binding assay | 48% of 1,200 active | AID 652036
* = called active by the depositor; / = no result shown. Shown are actives, neighbours in structure and some others; about 1.3% of the full set was active somewhere. Unless noted, no stated cut-off is given here; in the data, active means inhibition above about 19%; inactive means the rest.

SMILES	DDE Tn6 FP inh	TCR CD3 inh	HTRA1 inh	mABHD4 FP	Tn7 DDE FP	BSA TAMRA ctr	TCR-CD3 inh conf
N#CC(C#N)=C1C=C2C=C(N3CCOCC3)CCC2CC1 (stereo unspecified)	-3	4	6	1	-56	/	/
O=c1[nH]c(=S)[nH]c2c1C(c1ccc(Br)cc1)c1c([nH]c(=S)[nH]c1=O)O2	-8	22*	-44	-32	5	-7	18
CCN(C[C@H]1N[C@@](Cc2ccccc2)(C(=O)OC)[C@H]2C(=O)N(C)C(=O)[C@@H]12)C(=O)C1CCCCC1	7	5	-4	3	-2	/	/
O=c1[nH]cc(S(=O)(=O)c2ccccc2)[nH]1	-3	-4	-2	2	-3	/	/
NC(=O)c1ccc[n+](CC(=O)c2cccc([N+](=O)[O-])c2)c1	-1	-3	6	11	4	/	/
Cc1cc(C)nc(SCCC(=O)Nc2ccccc2C)n1	-3	107*	4	4	-1	4	0
Cc1cc2oc3ccc(NCCCN4CCOCC4)cc3c(=O)c2cc1C	0	2	10	9	8	/	/
Oc1ccccc1/C=N/Nc1nccnc1Cl	0	-4	0	21	-3	/	/
COc1ccc(C(=O)NNC(=S)NC(=O)/C=C/c2cccs2)cc1	-9	25*	-1	2	-3	-1	12
COCc1cc(C)nc(SCC(=O)Oc2ccccc2)c1C#N	-1	2	2	1	-4	/	/
FC(F)Oc1ccc(NC(=S)NCc2ccccc2)cc1	-6	1	-2	-2	-2	/	/
CC1SC(=NC(=O)C(C)N2C(=O)c3ccccc3C2=O)NC1=O (stereo unspecified)	2	104*	8	1	-7	3	0
O=C(NC1CC1)c1sc2ccccc2c1Cl	-6	-6	3	-2	5	/	/
COc1ccc(N2CC(C(=O)N3CCCC(C)C3)CC2=O)cc1 (stereo unspecified)	1	142*	3	-5	4	0	0
COc1ccc(Cl)cc1C(=O)NNC(=O)COC(=O)c1ccc(Br)o1	1	20*	5	0	-5	8	15
COc1ccc(-c2nn(-c3ccccc3)cc2/C=C/C(=O)N(C)CC(=O)Nc2cccc(F)c2)cc1OC	-4	26*	-120	-101	8	13	26*
CC(=O)N1CCc2cc(S(=O)(=O)NCCC(=O)NCCc3ccccc3)ccc21	8	-1	0	3	-3	/	/
O=C(COc1ccccc1)NC(NC(=S)Nc1ccccc1C(=O)O)C(Cl)(Cl)Cl (stereo unspecified)	-1	0	2	9	2	/	/
O=C(Nc1ccc2oc(-c3cccnc3)nc2c1)c1ccc2c(c1)OCCO2	-7	27*	-20	-5	-2	-5	16
COc1ccc(/C(C)=N/NC(=S)NCCc2ccccc2)c(O)c1	-3	22*	21	8	4	-6	7
CN(C)C(CNC(=O)c1cc2ccccc2oc1=O)c1ccccc1 (stereo unspecified)	1	7	-2	-2	5	/	/
Cc1cc(C(=O)N/N=C/c2cccc([N+](=O)[O-])c2O)n[nH]1	-3	29*	1	15	0	-8	9
O=C1NN(c2ccccc2)C(=O)/C1=C\c1ccc2c(c1)OCO2	-5	3	3	10	-8	/	/
O=C(NNC(=S)NC(=O)c1cccs1)c1ccc(O)cc1	-6	26*	7	2	11	-7	23*
Cc1[nH]c(C)c2c(=O)n(-c3ccccc3)ncc12	0	31*	-3	-83	1	11	9
SMILES	DDE Tn6 FP inh	TCR CD3 inh	HTRA1 inh	mABHD4 FP	Tn7 DDE FP	BSA TAMRA ctr	TCR-CD3 inh conf
CC(C)c1ccc(NC(=O)C(c2ccccc2)N2CCOCC2)cc1 (stereo unspecified)	-4	24*	-4	-11	6	11	8
Cc1cc([N+](=O)[O-])ccc1N(C)C	-6	-5	3	-5	7	/	/
OC(c1ccc(F)cc1)c1nc(-c2ccncc2)cs1 (stereo unspecified)	-1	46*	/	2	-5	5	1
O=C1c2ccccc2C(=O)c2c(NCCCN(CCO)CCO)cccc21	6	-5	/	-2	4	/	/
COc1ccc(N2CCN(C(c3cccs3)C(C)NC(=O)C(=O)N3CCCC3)CC2)cc1 (stereo unspecified)	2	20*	3	6	9	1	1
O=C(O)C1=CC[C@@H](c2ccc(Cl)cc2)N(S(=O)(=O)c2ccc(Cl)cc2)[C@H]1c1ccccc1	4	36*	-42	-10	2	0	0
CC(=O)NNC(=S)NC(=O)c1ccc(C)cc1	-10	23*	5	5	-4	1	20*
Cn1cccc1CC(=O)N/N=C/C=C/c1ccco1	2	20*	8	6	0	-11	10
Cc1cc2cc(CNC(=O)c3ccc4c(c3)OCO4)ccc2n1C	13	6	7	13	-1	/	/
CN(CC1CCOCC1)C(=O)CC1C(=O)NCCN1C/C=C/c1ccccc1 (stereo unspecified)	-5	95*	3	0	4	-1	0
CCOc1ccc(Br)cc1S(=O)(=O)Nc1ccc(C(=O)OCC(=O)Nc2ccc(C#N)cc2)cc1	3	33*	-64	-16	1	26*	34*
COCCNC(=O)c1oc2ccc3c(c2c1C)C(O)CC(C)(C)O3 (stereo unspecified)	3	4	4	-2	-1	/	/
CCCCNC(=O)C1CCCN1C(=O)Nc1ccc(Cl)cc1 (stereo unspecified)	-8	/	/	1	-3	/	/
CC(=O)c1ccc(S(=O)(=O)Nc2cccc(-n3cnnn3)c2)cc1	1	20*	-5	-12	-8	4	12
O=C(O)CCN1C(=O)/C(=C/c2ccc(-c3nc4ccccc4s3)o2)SC1=S	-13	9	8	27	-10	/	/
Cc1c(C(=O)N2CCC(C)CC2)oc2ccc3c(c12)C(O)CC1(CCCCC1)O3 (stereo unspecified)	-1	21*	-23	11	7	2	5
CCN(Cc1ccncc1)C(=S)Nc1ccccc1	-4	3	2	3	-2	/	/
O=C(CSc1nnc2ccccn12)NNC(=O)c1cccc([N+](=O)[O-])c1	-6	80*	4	11	-1	-3	4
O=C(Nc1ccccc1)c1ccccc1NC(=O)c1ccccc1[N+](=O)[O-]	-3	-4	-15	2	3	/	/
